Test results reported in ChEMBL document CHEMBL3774386, “Synthesis and structure activity relationship investigation of triazolo[1,5-a]pyrimidines as CB2 cannabinoid receptor inverse agonists” (Eur J Med Chem, 2016).

What was measured:
CHO = assay: Selectivity ratio of Ki for human CB1 receptor expressed in CHO cell membranes to Ki for human CB2 receptor expressed in CHO cell membranes; assay type: cell-based
Outline: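 CHO membranes with human CB1 or CB2 in 50 mM Tris-HCl, 0.5% BSA, pH 7.4, 5 mM MgCl2, with 1 mM (CB1) or 2.5 mM (CB2) EDTA. Competition against 0.5 nM [3H]CP-55,940 at 30 °C for 90 min (CB1) or 60 min (CB2). GF/C filtration, scintillation counting. Ki from IC50 by Cheng–Prusoff; mean ± SEM, n = 4.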

Cannabinoid receptor 2 [1] = molecular target: T1, Cannabinoid receptor 2 (Homo sapiens, UniProt P34972); assay: Displacement of [3H]CP-55,940 from human CB2 receptor expressed in CHO cell membranes after 60 mins by scintillation counting analysis
T1 sequence (P34972 whole entry): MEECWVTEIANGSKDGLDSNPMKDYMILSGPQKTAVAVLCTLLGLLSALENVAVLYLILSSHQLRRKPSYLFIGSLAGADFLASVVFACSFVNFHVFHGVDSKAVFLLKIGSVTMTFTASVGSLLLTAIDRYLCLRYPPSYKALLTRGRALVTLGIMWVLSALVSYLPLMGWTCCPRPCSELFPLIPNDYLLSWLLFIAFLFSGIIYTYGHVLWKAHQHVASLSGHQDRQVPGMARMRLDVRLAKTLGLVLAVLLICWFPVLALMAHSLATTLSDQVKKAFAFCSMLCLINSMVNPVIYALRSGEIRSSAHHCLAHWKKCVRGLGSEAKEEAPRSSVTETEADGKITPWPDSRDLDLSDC

Cannabinoid receptor 1 = Cannabinoid receptor 1 (Homo sapiens, UniProt P21554); assay: Displacement of [3H]CP-55,940 from human CB1 receptor expressed in CHO cell membranes after 90 mins by scintillation counting analysis
Cannabinoid receptor 1, sequence (P21554 whole entry): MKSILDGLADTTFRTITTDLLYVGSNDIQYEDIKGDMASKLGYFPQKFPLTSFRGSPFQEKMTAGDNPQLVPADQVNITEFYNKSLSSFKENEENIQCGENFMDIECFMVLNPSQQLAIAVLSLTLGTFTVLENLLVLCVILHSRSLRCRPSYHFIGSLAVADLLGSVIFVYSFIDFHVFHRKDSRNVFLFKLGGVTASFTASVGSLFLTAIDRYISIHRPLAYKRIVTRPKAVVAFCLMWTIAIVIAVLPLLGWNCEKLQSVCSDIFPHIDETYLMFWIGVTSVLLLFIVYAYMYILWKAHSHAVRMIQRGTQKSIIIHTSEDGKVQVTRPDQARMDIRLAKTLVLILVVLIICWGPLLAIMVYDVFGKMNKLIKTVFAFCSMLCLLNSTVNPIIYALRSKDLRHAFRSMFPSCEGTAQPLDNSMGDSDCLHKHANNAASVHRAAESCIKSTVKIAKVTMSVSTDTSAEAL

Cannabinoid receptor 2 [2] = molecular target: T1, Cannabinoid receptor 2; assay: Antagonist activity at human CB2 receptor transfected in CHO cells assessed as inhibition of WIN 55,212-2 mediated suppression of forksolin induced cAMP production by scintillation counting analysis; assay type: functional, cell-based
Outline: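 Human CB2-transfected CHO cells, 1 × 10^6 cells/assay, forskolin-stimulated, with WIN 55,212-2 (20 nM) plus compound over a concentration range. cAMP read by [3H]-cAMP competition: 150 min at 4 °C, charcoal separation, scintillation counting. IC50 derived from reversal of the WIN 55,212-2 inhibition; mean ± SEM of three experiments in duplicate.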

Cannabinoid receptor 2 [3] = molecular target: T1, Cannabinoid receptor 2; assay: Inverse agonist activity at human CB2 receptor transfected in CHO cells assessed as increase in forksolin stimulated cAMP production by scintillation counting analysis; assay type: functional, cell-based
Outline: (§1)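 Human CB2-transfected CHO cells detached with trypsin, 1 × 10^6 cells/assay, with forskolin and compound over a concentration curve. cAMP measured by [3H]-cAMP competition: 150 min at 4 °C, charcoal, centrifugation, supernatant counted. Expressed as % increase of forskolin-stimulated cAMP and fitted for EC50; three independent experiments in duplicate.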

Cannabinoid receptor 2 [4] = molecular target: T1, Cannabinoid receptor 2; assay: Inverse agonist activity at human CB2 receptor transfected in CHO cells assessed as increase in forksolin stimulated cAMP production at 10 uM by scintillation counting analysis relative to control; assay type: functional, cell-based
Cannabinoid receptor 2 [5] = molecular target: T1, Cannabinoid receptor 2; assay: Inverse agonist activity at human CB2 receptor transfected in CHO cells assessed as increase in forksolin stimulated cAMP production at 1 uM by scintillation counting analysis relative to control; assay type: functional, cell-based
Cannabinoid receptor 2 [6] = molecular target: T1, Cannabinoid receptor 2; assay: Partial agonist activity at human CB2 receptor transfected in CHO cells assessed as forksolin stimulated cAMP production by scintillation counting analysis relative to control; assay type: functional, cell-based; outline: as §1

Structure (SMILES)	Ratio Ki (CHO)	Ki (Cannabinoid receptor 2 [1])	Ki (Cannabinoid receptor 1)	IC50 (Cannabinoid receptor 2 [2])	EC50 (Cannabinoid receptor 2 [3])	Emax (Cannabinoid receptor 2 [4])	Emax (Cannabinoid receptor 2 [5])	Emax (Cannabinoid receptor 2 [6])
CCCCCn1cc(C(=O)NC23CC4CC(CC(C4)C2)C3)c(=O)n2nc(-c3cccnc3)nc12	> 44	228 nM	> 10000 nM					
CCCCCn1cc(C(=O)NC23CC4CC(C)(CC(C)(C4)C2)C3)c(=O)n2nc(-c3ccccc3)nc12	77	8.4 nM	653 nM	18.4 nM	489 nM	243%		
CCCCCn1cc(C(=O)NC23CC4CC(CC(C4)C2)C3)c(=O)n2nc(-c3ccco3)nc12	26	45 nM	1170 nM	124 nM	771 nM	132%	53%	
CCCCCn1cc(C(=O)NC2CCCCC2)c(=O)n2nc(N3CCN(C)CC3)nc12	> 188	> 10000 nM	> 10000 nM					
CCCCCn1cc(C(=O)NC2CCCCC2)c(=O)n2nc(-c3ccccc3)nc12	75	43 nM	3210 nM	111 nM	756 nM	132%	53%	
CCCCCn1cc(C(=O)NC2CCCCC2)c(=O)n2nc(-c3ccc(Cl)cc3)nc12	40	117 nM	4720 nM					
CCCCCn1cc(C(=O)NC23CC4CC(CC(C4)C2)C3)c(=O)n2nc(-c3ccccc3)nc12	146			8.6 nM	161 nM	132%	53%	
C=CCN(CC=C)c1nc2n(CCCCC)cc(C(=O)NC34CC5CC(CC(C5)C3)C4)c(=O)n2n1	> 63	158 nM	> 10000 nM					
CCCCCn1cc(C(=O)NC2CCCCCC2)c(=O)n2ncnc12	1	514 nM	717 nM					
CCCCCn1cc(C(=O)NC2CCCCCC2)c(=O)n2nc(-c3ccc(C)cc3)nc12	289	22 nM	6350 nM	64 nM	393 nM	132%	53%	
CCCCCn1cc(C(=O)NC2CCCCCC2)c(=O)n2nc(N3CCN(C)CC3)nc12	> 10	982 nM	> 10000 nM					
CCCCCn1cc(C(=O)NC23CC4CC(CC(C4)C2)C3)c(=O)n2nc(-c3ccc(Cl)cc3)nc12	462	11.3 nM	5220 nM	24.6 nM	637 nM	223%		
CCCCCn1cc(C(=O)NC2CCCCCC2)c(=O)n2nc(-c3ccccc3)nc12	52	48 nM	2480 nM	142 nM	849 nM	132%	53%	
CCCCCn1cc(C(=O)NC2CCCCC2)c(=O)n2nc(-c3ccc(OC)cc3)nc12	61	96 nM	5850 nM					
CCCCCn1cc(C(=O)NC23CC4CC(CC(C4)C2)C3)c(=O)n2nc(C)nc12	1	383 nM	471 nM	865 nM	2080 nM	132%	53%	
CCCCCn1cc(C(=O)NC2CCCCC2)c(=O)n2nc(-c3ccc(C)cc3)nc12	> 323	31 nM	> 10000 nM	79 nM	464 nM	132%	53%	
CCCCCn1cc(C(=O)NC2CCCCC2)c(=O)n2nc(SC)nc12	> 14	716 nM	> 10000 nM					
CCCCCn1cc(C(=O)NC23CC4CC(CC(C4)C2)C3)c(=O)n2nc(-c3ccc(OC)cc3)nc12	79	47 nM	3720 nM	128 nM	858 nM	132%	53%	
CCCCCn1cc(C(=O)NC2CCCCC2)c(=O)n2nc(N3CCOCC3)nc12		> 10000 nM	> 10000 nM					
CCCCCn1cc(C(=O)NC23CC4CC(CC(C4)C2)C3)c(=O)n2ncnc12	36					132%	53%	57%
C=CCN(CC=C)c1nc2n(CCCCC)cc(C(=O)NC3CCCCC3)c(=O)n2n1	> 7	1350 nM	> 10000 nM					
CCCCCn1cc(C(=O)NC23CC4CC(CC(C4)C2)C3)c(=O)n2nc(SC)nc12	> 213	47 nM	> 10000 nM	139 nM	494 nM	132%	53%	
CCCCCn1cc(C(=O)NC2CCCCC2)c(=O)n2nc(C)nc12	1	674 nM	488 nM					
CCCCCn1cc(C(=O)NC23CC4CC(CC(C4)C2)C3)c(=O)n2nc(-c3ccc(C)cc3)nc12	223	6.8 nM	1520 nM	12.6 nM	652 nM	256%		
Cc1c(C(=O)c2cccc3ccccc23)c2cccc3c2n1[C@H](CN1CCOCC1)CO3						132%	53%	
CCCCCn1cc(C(=O)NC23CC4CC(CC(C4)C2)C3)c(=O)n2nc(N(C)Cc3ccccc3)nc12	> 476	21 nM	> 10000 nM	29 nM	453 nM	132%	53%	
CCCCCn1cc(C(=O)NC23CC4CC(C)(CC(C)(C4)C2)C3)c(=O)n2ncnc12	25	25 nM	622 nM		88 nM	132%	53%	60%
CCCCCn1cc(C(=O)NC2CCCCCC2)c(=O)n2nc(N3CCOCC3)nc12	> 18	566 nM	> 10000 nM					
CCCCCn1cc(C(=O)NC2CCCCC2)c(=O)n2nc(N(C)Cc3ccccc3)nc12	> 7	1330 nM	> 10000 nM					
CCCCCn1cc(C(=O)NC23CC4CC(CC(C4)C2)C3)c(=O)n2nc(N3CCOCC3)nc12	140	53 nM	> 10000 nM	162 nM	670 nM	132%	53%	
